Compound activity deposited in PubChem BioAssay by several laboratories.
M1 antag: antagonists of rat M1 muscarinic receptor | P08482 | CHO-M1 cells, Fluo-4 calcium, ACh EC80 antagonist mode; stronger effect = lower value | B-score at 10 µM | 64,000 tested, 3.4% active | AID 628;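 active = calcium fluorescence response, raw or row-and-column corrected B-score, differing from the plate sample mean either way at a set confidence level, mostly lower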
D1 mod: allosterically modulates the human D1 dopamine receptor. P21728. HEK293 D1, CRE-luciferase, dopamine EC30 potentiation; actives deviate in either direction. B-score at 10 µM. 58,000 tested, 5.9% active;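 active = luminescence count or its row- and column-corrected plate score outside the 99.7% band of the plate's sample wells, on either side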
M1 ag: agonists of M1 muscarinic receptor. 64,000 tested, 3% active. CHO-M1 cells, Fluo-4 calcium fluorescence, agonist mode; stronger effect = higher value. B-score at 10 µM;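 active = fluorescence rise, raw or as B-score row- and column-corrected plate score, outside the 99.7% band of its plate's samples, either direction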
Htt clearance: mutant huntingtin protein clearance | 47,000 tested, 0.42% active | HeLa Exon1htt(103Q)mCFP, aggregate imaging; zero = plate's median compound well | inhibition, % at 1.5 µM;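 active = inhibition of aggregate fluorescence above about 70%, also judged a hit by eye on the cell image, limit read from the data, passing the limit was not always enough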;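 also: cells exposed to compound for three days before fixation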
SF1 activator: SF-1 (human) activation; CHO-K1 Gal4-SF-1 LBD luciferase reporter; % increase over DMSO SF-1-specific signal; 65,000 tested, 1.9% active; Q13285; AID 522; activation, % at 10 µM;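 active = activation above the mean activation of all tested compounds plus 3 SD, cut at about 50% in these data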
Target sequence (Q13285 whole entry, looked up, the tested form may be a part): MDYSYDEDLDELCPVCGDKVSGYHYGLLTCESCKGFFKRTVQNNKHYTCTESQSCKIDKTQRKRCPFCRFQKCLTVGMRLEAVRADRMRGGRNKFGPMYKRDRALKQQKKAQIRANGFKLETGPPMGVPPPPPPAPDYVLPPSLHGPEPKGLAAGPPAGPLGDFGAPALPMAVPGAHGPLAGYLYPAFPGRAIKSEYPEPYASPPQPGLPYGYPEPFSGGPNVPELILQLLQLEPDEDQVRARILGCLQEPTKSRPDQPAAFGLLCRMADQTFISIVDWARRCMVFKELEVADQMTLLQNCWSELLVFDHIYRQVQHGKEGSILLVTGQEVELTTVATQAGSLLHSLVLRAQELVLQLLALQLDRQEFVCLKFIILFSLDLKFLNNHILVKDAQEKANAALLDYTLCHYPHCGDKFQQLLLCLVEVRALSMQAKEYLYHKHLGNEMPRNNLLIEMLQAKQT
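material = CHO-K1 cells with Gal4–hSF-1 LBD chimera plus Gal4-driven luciferase | compound = 10 µM single point, 1% DMSO | incubation = 20 h compound exposure at 37 °C after 1 h cell settling | measured by = SteadyLite luciferase luminescence | evaluation = percent activation relative to DMSO median and mock-transfected background | control set = DMSO negative control and −SF1 background wells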
RORA act: activates the human nuclear receptor RORA. P35398. CHO-K1 Gal4-RORA LBD luciferase reporter, luminescence; percent increase over mock-subtracted basal signal. activation, % at 10 µM. 65,000 tested, 1.5% active;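 active = activation above the mean of all tested compounds plus 3 SD, cut at about 49% in these data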
Of the large screens only hits and unclear results are named; the others gave an inactive call. This is a sample that favours compounds with a hit; in the whole collection about 11% have one here.

OC1CCCCC1Sc1nc2ccccc2s1 (configuration not stated)	SF1 activator 59
Cc1ccc(C)c(NC2=NC3(CCCCC3)N=C(N)N2)c1	D1 mod -5.99
CCCn1c(SCC(=O)N2CCN(c3ccc(OC)cc3)CC2)nc2c1c(=O)n(C)c(=O)n2C	D1 mod -5.18, M1 ag 9.64
c1c2c(cc3sc(N4CCOCC4)nc13)OCO2	SF1 activator 58.0 (no result: D1 mod, Htt clearance)
CC(C)NC(=O)CN(CCc1ccccc1)S(C)(=O)=O	none
Cc1ccc(NC2=NC3(CCCCC3)N=C(N)N2)c(C)c1	D1 mod -4.11
O=C(Nc1ccc(Cl)cc1)N1CC=CCC1	RORA act 51.5 (no result: Htt clearance)
Cc1ccc(Nc2nc(=O)c3cccnc3s2)cc1	SF1 activator 53.1, RORA act 49.6 (no result: Htt clearance)
Cc1nc2ccccn2c1-c1csc(NCc2ccco2)n1	D1 mod -3.28
Cc1ccc2cc(CCNC(=O)c3ccco3)c(=O)[nH]c2c1	SF1 activator 64, RORA act 77 (no result: Htt clearance)
CCCCCCn1c(SCCOC)nc2c1c(=O)[nH]c(=O)n2C	D1 mod 9.38 (no result: Htt clearance)
O=S(=O)(NCc1cn2ccsc2n1)c1ccc(Oc2ccccc2)cc1	none (no result: Htt clearance)
O=C(NCc1cccs1)c1ccc(Cl)s1	none
COc1ccccc1Nc1nc(N)nc(CN2CCCCCC2)n1	none (no result: Htt clearance)
O=C(Nc1ccc(N2CCOCC2)cc1)c1cnsn1	D1 mod -6.75 (no result: Htt clearance)
O=C(c1ccco1)n1c(=S)nc2ccccn21	RORA act 77 (no result: Htt clearance)
Nn1cc(-c2ccccc2)nc1SCC(=O)N1CCN(S(=O)(=O)c2ccccc2)CC1	none (no result: Htt clearance)
Cc1ccc(C2=N/C(=C/N3CCOCC3)C(=O)O2)cc1	SF1 activator 55
O=c1cc(-c2ccc(F)cc2)oc2ccccc12	none (no result: M1 antag, D1 mod, M1 ag, SF1 activator, RORA act)
Cc1cc(C)c2nc(NC3=NCN(CCN4CCOCC4)CN3)nc(C)c2c1	none (no result: Htt clearance)
CC(C)NC(=O)c1ccc(OC2CSC2)cc1	none (no result: M1 antag, D1 mod, M1 ag, SF1 activator, RORA act)
CCC(C(=O)NC1CCCC1)N(Cc1ccc2c(c1)OCO2)C(=O)c1snc(C(N)=O)c1N (configuration not stated)	none
CCOC(=O)C(NC(=O)CC)(Nc1cc(C)on1)C(F)(F)F (configuration not stated)	none
Cc1ccc(-n2c(=O)[nH]c3c(C(N)=O)nc(-c4ccc(C)o4)nc32)cc1	none
CCOC(=O)c1cc2c(=O)n3cccc(C)c3nc2n(C)c1=N	none (no result: D1 mod, Htt clearance)
CCOC(=O)c1[nH]c2ccccc2c1NC(=O)CC(C)(C)C	none (no result: Htt clearance)
Cc1ccc(NC(=O)c2cc(C)on2)cc1	SF1 activator 59.6
COc1ccc(NC2c3ccccc3C(=O)N2Cc2ccco2)cc1OC (configuration not stated)	none (no result: Htt clearance)
COc1ccccc1OCc1csc(NC(=O)c2ccco2)n1	SF1 activator 66.7 (no result: Htt clearance)
Cc1ccnc(NC(=O)c2c(O)c3ccccc3n(C)c2=O)c1	SF1 activator 76, RORA act 74 (no result: Htt clearance)
CCCn1c(SCC(=O)Nc2ccc3c(c2)OCO3)nc2c1c(=O)n(C)c(=O)n2C	D1 mod 4.78 (no result: Htt clearance)
O=C(N1CCC(O)(c2cccnc2)CC1)C12CC3CC(CC(C3)C1)C2	none
Cc1ccc(S(=O)(=O)c2cc3c(=O)n4cc(C)ccc4nc3n(CC3CCCO3)c2=N)cc1 (configuration not stated)	none (no result: Htt clearance)
O=S1(=O)Nc2c(ccc3cccnc23)-c2ccccc21	D1 mod -3.6 (no result: Htt clearance)
CCN1CCN(CC(O)COc2ccc(C(C)=O)cc2)CC1 (configuration not stated)	none (no result: Htt clearance)
CCC1CCCCN1C(=O)CSc1nnc(-c2ccco2)o1 (configuration not stated)	SF1 activator 52.3, RORA act 48.8
Cc1cc(-n2c(C)cc(C(=O)CSc3ccc4c(c3)OCCO4)c2C)no1	none (no result: Htt clearance)
Cc1cc(C)n(S(=O)(=O)Cc2ccccc2)n1	none
CCC1Oc2nc(SC)nnc2-c2ccccc2N1C(=O)c1ccccc1 (configuration not stated)	SF1 activator 49.7, RORA act 54.0 (no result: D1 mod, Htt clearance)
COc1ccccc1NC(=O)CN1CCC(n2nnc3cc(F)ccc32)CC1	none
COc1ccc2c(Cl)c(C(=O)NC3CCS(=O)(=O)C3)sc2c1 (configuration not stated)	SF1 activator 49.5 (no result: Htt clearance)
COc1ccc(Cl)cc1C(=O)NC(=S)Nc1cc(-c2nc3ccccc3[nH]2)ccc1C	none (no result: M1 antag, D1 mod, M1 ag, SF1 activator, RORA act)
COc1ccc(N(CC(=O)O)S(=O)(=O)c2cccnc2)cc1	Htt clearance 71.2
COC(=O)[C@@H](NC(=O)Nc1ccccc1F)C(C)C	M1 antag 1.62 (no result: Htt clearance)
Fc1ccc(-c2cnc[nH]2)cc1	M1 antag 1.94 (no result: Htt clearance)
c1ccc(Cn2c(SCc3cn4cccnc4n3)nnc2-c2ccco2)cc1	none
Cc1ccc2cc(CCNC(=O)c3ccco3)c(=O)[nH]c2c1C	SF1 activator 63, RORA act 51 (no result: Htt clearance)
CC1(C)NC(=O)N(CCOc2ccc3c(c2)CCC3)C1=O	none (no result: Htt clearance)
Cc1cccc(OCC(O)Cn2c(NCc3cccnc3)nc3c2c(=O)[nH]c(=O)n3C)c1 (configuration not stated)	none (no result: Htt clearance)
O=C(Nc1ccc2c(c1)OCO2)c1c(F)cccc1F	SF1 activator 57.6
Cc1ccc2nsnc2c1S(=O)(=O)N1CCN(CCc2ccccc2)CC1	D1 mod -4.65 (no result: Htt clearance)
c1ccc(-c2nnc(-c3ccccn3)nn2)nc1	D1 mod -5.47 (no result: Htt clearance)
COc1cc(C2CC(=O)NC3=C2C(=O)CC(C)(C)C3)ccc1O (configuration not stated)	none
CCOC(=O)c1nn(-c2ccc3c(c2)CCN3C(C)=O)cc1O	SF1 activator 64.8, RORA act 58.3 (no result: D1 mod, Htt clearance)
CCN1C(=S)SC(=O)C1=C1C=C(C)N(CCOC)C(C)=C1	D1 mod -3.96, M1 ag 44 (no result: Htt clearance)
CN(C)C(=O)CSc1nnc(C23CC4CC(CC(C4)C2)C3)o1	SF1 activator 88.3 (no result: Htt clearance)
CCOP(=O)(OCC)C(C#N)=C1SCN(c2ccc(Cl)cc2)CS1	none (no result: M1 antag, D1 mod, M1 ag, SF1 activator, RORA act)
Clc1ccccc1-c1nnc2sc(-c3ccncc3)nn12	none
O=c1c(-c2ccc(F)cc2)coc2cc(O)ccc12	SF1 activator 63.3, RORA act 84.1 (no result: Htt clearance)
COc1ccc(-c2csc(NC(=O)C3CCCO3)n2)cc1 (configuration not stated)	SF1 activator 63.6 (no result: Htt clearance)
CCc1nc2ccccc2n1CCC(C)C	none (no result: M1 antag, M1 ag)
CCN(CC)c1nc2ccccc2c(N)c1-c1ccccc1	none (no result: M1 antag, D1 mod, M1 ag, SF1 activator, RORA act)
CCOC(=O)c1c(C)c(C(=O)NCCOC)c(C)n1CC	none (no result: D1 mod, Htt clearance)
CCOc1ccc(-c2nnc(-c3ccncc3)o2)cc1	none
